# Assay results: publication PMC4565189 (Biochemistry, 2013)
# No end group written: not given here.
# What was measured:
# [1] = system: α-synuclein self-association in SK-N-SH cells; format: cell-based, human
# PLCβ1 [2] = format: biochemical
# purified α-synuclein = experiment: CoCl2-induced aggregation of purified α-synuclein, SDS gel; format: biochemical
# PLCβ1 [3] = experiment: Western blot of PLCβ1 level in SK-N-SH cells under oxidative stress; format: cell-based, human
# α-synuclein = format: cell-based, human
# [4] = system: PLCβ1-α-synuclein association; experiment: In vitro FRET: CPM-PLCβ1 / Dabcyl-α-synuclein association; format: binding; settings: 200 µM and 500 µM peptide
# [5] = system: α-synuclein self-association in PC12 cells; experiment: GFP-α-synuclein/mCherry-α-synuclein FRET in PC12 cells; format: cell-based, human; settings: 50 µM peptide microinjected, viewed within 2 h
# How it was run: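 PC12 cells (DMEM, 10% horse serum, 5% FBS, 37 °C, 5% CO₂) are electroporated with eGFP- and mCherry-α-synuclein and plated on glass-bottom dishes 24 h later. Medium is switched to phenol-free L-15. Peptide (50 µM in pipette; 100 mM KCl, 5 mM K₂HPO₄, pH 7.4, 5 µM DAPI marker) is injected into cytoplasm for 0.4 s (30/15 hPa). Viable cells are selected, then confocal FRET is imaged within 2 h.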
# PLCβ1 [6] = settings: in cells; ref [16]; cited from earlier work
# neuronal cells = settings: overexpression of α-synuclein; ref [34]; cited from earlier work
# PLCβ [7] = settings: inhibition can be overcome by G proteins; ref [15]; cited from earlier work
# PLCβ [8] = settings: among α-synuclein binding partners; ref [15]; cited from earlier work
# PLCβ1-C3PO interaction = settings: in vitro FRET; ref Sahu, Guo, and Scarlata, unpublished results; cited from earlier work
compound,measurement,setting,value
[Cl-].[Cl-].[Co+2] [CoCl2],"GFP-α-synuclein/mCherry-α-synuclein FRET, oxidative stress",[1],significant increase in FRET
same,Amount of native PLCβ1,PLCβ1 [2],reduces the amount of native PLCβ1
same,α-Synuclein aggregation induced by CoCl2,purified α-synuclein,produces visible α-synuclein aggregation
same,Cellular level of PLCβ1,PLCβ1 [3],significantly reduces the cellular level of PLCβ1
same,Amount of α-synuclein,α-synuclein,little effect on the amount of α-synuclein
same,α-Synuclein tetramers vs monomers,α-synuclein,increase in α-synuclein tetramers at the expense of monomers
CKKVVLPTLASLR [peptide],PLCβ1-α-synuclein association,[4],inhibits PLCβ1-α-synuclein association
same,"GFP-α-synuclein/mCherry-α-synuclein FRET, peptide",[5],the same within error
α-synuclein,Intracellular level of PLCβ1,PLCβ1 [6],raises the intracellular level of the enzyme
same,PLCβ1 degradation by calpain,PLCβ1 [6],prevents PLCβ1 degradation by calpain
same,Inclusions and neuronal death on overexpression,neuronal cells,cause inclusions and neuronal death
same,PLCβ activity,PLCβ [7],inhibits PLCβ activity
same,"Decrease of PLCβ1 level due to oxidation, effect of α-synuclein","PLCβ1 [3]; oxidative stress, α-synuclein present",more pronounced in the presence of α-synuclein
same,Affinity of PLCβ for α-synuclein,PLCβ [8],one of the strongest affinities
same,Interaction of Alexa488-PLCβ1 with Alexa546-C3PO,PLCβ1-C3PO interaction,prevents Alexa488-PLCβ1 from interacting with Alexa546-C3PO
